Our source for the IC50, Ka and Ki values is ChEMBL document CHEMBL1132386, “Mixture-based synthetic combinatorial libraries” (J Med Chem, 1999).

In assay [1] the target is Kappa-type opioid receptor (Cavia porcellus) (UniProt P41144). The assay is described as follows: Inhibitory activity for kappa opioid receptor.
Assay [2] concerns the target Sigma non-opioid intracellular receptor 1 (Homo sapiens, UniProt Q99720). Briefly: Inhibitory activity towards Sigma opioid receptor type 1.
For assay [3], the target named is T1, Adenosine deaminase (Homo sapiens) (UniProt P00813).
T1 sequence (whole entry): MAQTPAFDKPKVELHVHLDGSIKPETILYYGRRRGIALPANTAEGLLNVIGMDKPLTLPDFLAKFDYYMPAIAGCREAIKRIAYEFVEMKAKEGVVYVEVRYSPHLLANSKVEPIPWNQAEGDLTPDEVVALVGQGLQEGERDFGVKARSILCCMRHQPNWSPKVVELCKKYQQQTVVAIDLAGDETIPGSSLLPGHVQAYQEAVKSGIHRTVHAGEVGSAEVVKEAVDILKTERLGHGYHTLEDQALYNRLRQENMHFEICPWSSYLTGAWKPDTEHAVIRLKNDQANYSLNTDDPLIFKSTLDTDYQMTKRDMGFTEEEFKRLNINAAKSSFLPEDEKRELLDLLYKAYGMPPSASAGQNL

Another assay has as its target Mu-type opioid receptor (Homo sapiens, UniProt P35372). The assay is described as follows: Antagonistic activity towards Opioid receptor mu 1. In kind it is functional.
The target of assay [4] is GABA-A receptor; anion channel. The assay is described as follows: Inhibition of binding to GABA-A Benzodiazepine receptor. In kind it is protein-complex assay.
The target of assay [5] is Kappa-type opioid receptor (Cavia porcellus, UniProt P41144). The assay is described as follows: Inhibition of Opioid receptor kappa 1 binding. The gist of the method: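 Kappa opioid radioreceptor binding in guinea pig brain homogenate with 3 nM [3H]U69,593 as radioligand, incubated 2.5 h at 25°C. Library mixtures were screened at 4 μg/mL. Data were normalized to percent inhibition using background and total binding.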
Chain of Kappa-type opioid receptor (P41144 whole entry): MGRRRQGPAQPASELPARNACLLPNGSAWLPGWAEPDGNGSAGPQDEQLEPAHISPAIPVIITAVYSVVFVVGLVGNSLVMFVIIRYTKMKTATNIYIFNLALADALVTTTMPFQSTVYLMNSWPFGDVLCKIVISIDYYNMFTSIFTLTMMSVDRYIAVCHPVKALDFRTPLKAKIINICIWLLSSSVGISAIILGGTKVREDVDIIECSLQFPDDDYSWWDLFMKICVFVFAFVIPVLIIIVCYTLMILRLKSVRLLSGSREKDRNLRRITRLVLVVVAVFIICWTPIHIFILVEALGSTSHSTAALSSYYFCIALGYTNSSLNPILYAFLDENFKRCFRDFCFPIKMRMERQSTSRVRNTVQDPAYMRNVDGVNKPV

The target of another assay is Acetylcholinesterase (Homo sapiens, UniProt P22303). Briefly: Enzyme inhibitory activity towards Acetylcholinesterase.
Chain of Acetylcholinesterase (P22303 whole entry): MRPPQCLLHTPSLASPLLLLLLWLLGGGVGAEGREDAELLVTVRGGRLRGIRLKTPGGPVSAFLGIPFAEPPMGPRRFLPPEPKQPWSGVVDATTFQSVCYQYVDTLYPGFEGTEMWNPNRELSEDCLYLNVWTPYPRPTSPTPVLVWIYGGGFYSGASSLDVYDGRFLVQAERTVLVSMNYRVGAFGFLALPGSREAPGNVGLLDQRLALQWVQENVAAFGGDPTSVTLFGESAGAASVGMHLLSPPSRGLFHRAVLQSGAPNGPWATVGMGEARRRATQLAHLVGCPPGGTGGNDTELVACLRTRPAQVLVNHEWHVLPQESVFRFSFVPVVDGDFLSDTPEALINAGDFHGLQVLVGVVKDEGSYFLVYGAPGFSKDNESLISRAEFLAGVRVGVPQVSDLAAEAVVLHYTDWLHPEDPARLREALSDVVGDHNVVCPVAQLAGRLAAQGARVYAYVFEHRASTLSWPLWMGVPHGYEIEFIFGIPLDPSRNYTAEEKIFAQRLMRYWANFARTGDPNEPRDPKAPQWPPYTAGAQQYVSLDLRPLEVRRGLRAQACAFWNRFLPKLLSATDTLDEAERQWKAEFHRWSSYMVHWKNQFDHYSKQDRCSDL
Assay [6] is described as follows: Enzyme inhibitory activity towards Matrix metalloproteases.

The IC50 is the concentration that gives 50% inhibition. Broadly, the Ki is a dissociation constant, usually derived from enzyme kinetics or from competition with a known ligand.

Chain of Kappa-type opioid receptor (Cavia porcellus) (P41144 whole entry, looked up): as the sequence (P41144 whole entry) above
Chain of Sigma non-opioid intracellular receptor 1 (Q99720 whole entry): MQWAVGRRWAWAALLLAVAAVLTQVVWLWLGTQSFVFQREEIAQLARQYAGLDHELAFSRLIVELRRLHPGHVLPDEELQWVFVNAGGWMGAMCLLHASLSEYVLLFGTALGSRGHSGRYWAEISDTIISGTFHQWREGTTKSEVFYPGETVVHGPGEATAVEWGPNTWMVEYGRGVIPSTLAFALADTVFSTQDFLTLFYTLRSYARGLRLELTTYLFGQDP
Chain of Mu-type opioid receptor (P35372 whole entry): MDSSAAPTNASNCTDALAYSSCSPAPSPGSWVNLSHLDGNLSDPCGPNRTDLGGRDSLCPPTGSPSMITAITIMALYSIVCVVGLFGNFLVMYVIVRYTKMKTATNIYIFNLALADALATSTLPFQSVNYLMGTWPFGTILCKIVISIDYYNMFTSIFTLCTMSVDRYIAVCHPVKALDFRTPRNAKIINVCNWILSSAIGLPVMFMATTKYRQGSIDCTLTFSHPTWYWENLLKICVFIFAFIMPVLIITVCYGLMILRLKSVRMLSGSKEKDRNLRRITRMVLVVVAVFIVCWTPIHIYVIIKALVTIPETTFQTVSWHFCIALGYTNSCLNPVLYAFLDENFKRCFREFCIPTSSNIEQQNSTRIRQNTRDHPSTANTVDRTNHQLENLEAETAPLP

In turn, `CC(N1C2=NC[C@H](C3CCCCC3)N2C[C@@H]1C1CCCCC1)C12CC3CC(CC(C3)C1)C2` (stereo partly drawn) yielded an IC50 in assay [1] of 1490 nM.

In the case of `CC(C)C[C@@H]1CN2C(=NC[C@@H]2C2CCCCC2)N1C(C)C12CC3CC(CC(C3)C1)C2` (stereo partly drawn), in assay [1], half-maximal inhibition (IC50) required 1210 nM. This IC50 and that of the molecule before are within 1.5-fold of each other.

`O=C1CNC(=O)N1` [HYDANTOIN]: 62 nM corresponded to half-maximal inhibition in assay [2] (IC50).

For `Nc1ncnc2c1ncn2[C@@H]1O[C@H](CO)[C@@H](O)[C@H]1O`, the Ka in assay [3] was 1e+08 M⁻¹.

Molecule `CC(N1C2=NC[C@H](C)N2C[C@@H]1C1CCCCC1)C12CC3CC(CC(C3)C1)C2` (stereo partly drawn) gave a concentration for half-maximal inhibition (IC50) in assay [1] of 1940 nM.

For `CCCCCC(C)N` (stereo not drawn) [TUAMINOHEPTANE], on Mu-type opioid receptor, the IC50 came to 14 nM.

`c1cc2c(cn1)CCCC2` [5,6,7,8-TETRAHYDROISOQUINOLINE] returned an IC50 in assay [2] of 56 nM.

`CC(C)C[C@@H]1CN2C(=NC[C@H]2C2CCCCC2)N1CC1CCC(C)CC1` (stereo partly drawn) yielded an IC50 in assay [1] of 738 nM.

`CC(N1C2=NC[C@@H](C3CCCCC3)N2C[C@@H]1C1CCCCC1)C12CC3CC(CC(C3)C1)C2` (stereo partly drawn) yielded an IC50 in assay [1] above 10000 nM.

In assay [1], `CC(C)C[C@@H]1CN2C(=NC[C@@H]2C)N1CCCC1CCCCC1` had an IC50 of 5440 nM.

For `O=c1cc(-c2ccccc2)oc2ccccc12` [FLAVONE], affinity in assay [4] was put at a Ki of 17 nM.

In turn, `CC1CCC(CN2C3=NC[C@H](C)N3C[C@@H]2C2CCCCC2)CC1` (stereo partly drawn) came in with an IC50 in assay [1] of 5060 nM. This counts as single-digit micromolar.

In assay [1], `CC(C)C[C@@H]1CN2C(=NC[C@H]2C2CCCCC2)N1C(C)C12CC3CC(CC(C3)C1)C2` (stereo partly drawn) had an IC50 of 1750 nM.

Regarding `CC(C)C[C@@H]1CN2C(=NC[C@@H]2C)N1CCC1CC2CCC1C2` (stereo partly drawn), the IC50 in assay [1] came to 2310 nM.

On to `C1CCC([C@H]2CN3C(=NC[C@@H]3C3CCCCC3)N2CCC2CC3CCC2C3)CC1` (stereo partly drawn), for which it took 560 nM to reach half-maximal inhibition in assay [1] (IC50). Compared with the last molecule, the IC50 is about 4.1-fold lower.

Regarding `CC(C)C[C@@H]1CN2C(=NC[C@@H]2C2CCCCC2)N1CC1CCC(C)CC1` (stereo partly drawn), the values for the IC50 in assay [5] and in assay [1] were 3680 nM and 999 nM, respectively.

In turn, `NC(=O)O` [CARBAMIC ACID] displayed an IC50 against Acetylcholinesterase of 67000 nM.

`CC(C)C[C@@H]1CN2C(=NC[C@H]2C2CCCCC2)N1CCCC1CCCCC1` showed an IC50 in assay [1] of 1770 nM.

`C1CCC([C@H]2CN3C(=NC[C@H]3C3CCCCC3)N2CCC2CC3CCC2C3)CC1` (stereo partly drawn) registered an IC50 in assay [1] of 524 nM. This IC50 lies about 3.4-fold lower than the previous one.

For `CC(C)C[C@@H]1CN2C(=NC[C@@H]2C2CCCCC2)N1CCCC1CCCCC1`, in assay [1], the IC50 is 3740 nM. Against the preceding molecule, the IC50 is about 7.1-fold higher.

For `CC(C)C[C@@H]1CN2C(=NC[C@@H]2C)N1C(C)C12CC3CC(CC(C3)C1)C2` (stereo partly drawn), the IC50 in assay [1] amounted to 3640 nM.

Consider `O=C1CNC(=O)CN1` [DIKETOPIPERAZINE], for which, in assay [6], the IC50 stood at 30000 nM.
